Laboratory results published in ChEMBL document CHEMBL2424587, “Antiproliferative activity of abietane diterpenoids against human tumor cells” (J Nat Prod, 2013).
pIC50: −log10 of the molar value. Active and inactive are the calls of the source. The rule behind the calls is not given here.

Test system: MOLT-3
Experiment: Cytotoxicity against human MOLT3 cells after 72 hrs by MTT assay
Assay type: functional, cell-based
Settings: MOLT-3, 72 h
Procedure, shortened: (§1)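 MTT assay: 1 × 10^4 exponentially growing cells per well incubated 72 h over a range of compound concentrations; MTT 0.5 mg/mL for 4 h at 37 °C, then 10% SDS in 0.05 M HCl overnight at room temperature in the dark; absorbance at 570 nm. Leukemia and SK-MEL-1 lines grown in RPMI 1640, MCF-7 in DMEM, both with 10% heat-inactivated FBS. IC50 given as mean ± SEM of 3–5 independent experiments, each in triplicate.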

Structure (SMILES)	pIC50
CC(=O)O[C@H]1C2=C(C(=O)C(OC(=O)c3ccc(Cl)cc3)=C(C(C)C)C2=O)[C@@]2(C)CCCC(C)(C)[C@@H]2[C@@H]1O	5.85

Test system: HL-60
Experiment: Induction of apoptosis in human HL60 cells assessed as nuclear chromatin condensation after 6 hrs by Hoechst 33258 staining-based fluorescence microscopy
Assay type: functional, cell-based
Settings: not given

Structure (SMILES)	Activity
CC(=O)O[C@H]1C2=C(C(=O)C(OC(=O)c3ccc(Cl)cc3)=C(C(C)C)C2=O)[C@@]2(C)CCCC(C)(C)[C@@H]2[C@@H]1O	Active

Test system: HL-60
Experiment: Induction of apoptosis in human HL60 cells assessed as procaspase-9 cleavage at 3 uM after 24 hrs by immunoblotting analysis
Assay type: functional, cell-based
Settings: not given
Procedure, shortened: (§2)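 HL-60 cells treated 24 h with 3 μM; immunoblots of lysates probed with antibodies that recognize both pro-caspases and cleaved caspases, and for PARP.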

Structure (SMILES)	Activity
CC(=O)O[C@H]1C2=C(C(=O)C(OC(=O)c3ccc(Cl)cc3)=C(C(C)C)C2=O)[C@@]2(C)CCCC(C)(C)[C@@H]2[C@@H]1O	Active

Test system: U-937
Experiment: Cytotoxicity against human U937 cells after 72 hrs by MTT assay
Assay type: functional, cell-based
Settings: U-937, 72 h
Procedure, shortened: as §1

Structure (SMILES)	pIC50
CC(=O)O[C@H]1C2=C(C(=O)C(OC(=O)c3ccc(Cl)cc3)=C(C(C)C)C2=O)[C@@]2(C)CCCC(C)(C)[C@@H]2[C@@H]1O	5.96

Test system: HL-60
Experiment: Cell cycle arrest in human HL60 cells assessed as accumulation at S phase at 3 uM after 24 hrs by […]propidium iodide staining-based flow cytometry (reference value: 32%)
Assay type: functional
Settings: not given

Structure (SMILES)	Activity
CC(=O)O[C@H]1C2=C(C(=O)C(OC(=O)c3ccc(Cl)cc3)=C(C(C)C)C2=O)[C@@]2(C)CCCC(C)(C)[C@@H]2[C@@H]1O	23%

Test system: HL-60
Experiment: Induction of apoptosis in human HL60 cells assessed as externalization of phosphotidylserine at 3 uM after 24 hrs by AnnexinV-FITC/propidium iodide staining-based flow cytometry
Assay type: functional, cell-based
Settings: not given
Procedure, shortened: (§3)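 HL-60 cells given 3 μM for 24 h, stained with annexin V-FITC and propidium iodide, and analysed by flow cytometry; annexin+/PI− cells scored as early apoptotic and double-positive cells as late; three separate experiments.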

Structure (SMILES)	Activity
CC(=O)O[C@H]1C2=C(C(=O)C(OC(=O)c3ccc(Cl)cc3)=C(C(C)C)C2=O)[C@@]2(C)CCCC(C)(C)[C@@H]2[C@@H]1O	Active

Test system: HL-60
Experiment: Induction of apoptosis in human HL60 cells assessed as release of Smac/DIABLO to cytosolic fraction by Western blotting analysis
Assay type: functional, cell-based
Settings: not given

Structure (SMILES)	Activity
CC(=O)O[C@H]1C2=C(C(=O)C(OC(=O)c3ccc(Cl)cc3)=C(C(C)C)C2=O)[C@@]2(C)CCCC(C)(C)[C@@H]2[C@@H]1O	Active

Test system: HL-60
Experiment: Induction of apoptosis in human HL60 cells assessed as late apoptotic cells at 3 uM after 24 hrs by AnnexinV-FITC/propidium iodide staining-based flow cytometry (reference value: 3.1%)
Assay type: functional
Settings: not given
Procedure, shortened: as §3

Structure (SMILES)	Activity
CC(=O)O[C@H]1C2=C(C(=O)C(OC(=O)c3ccc(Cl)cc3)=C(C(C)C)C2=O)[C@@]2(C)CCCC(C)(C)[C@@H]2[C@@H]1O	28.8%

Test system: SK-MEL-1
Experiment: Cytotoxicity against human SK-MEL-1 cells after 72 hrs by MTT assay
Assay type: functional, cell-based
Settings: SK-MEL-1, 72 h
Procedure, shortened: as §1

Structure (SMILES)	pIC50
CC(=O)O[C@H]1C2=C(C(=O)C(OC(=O)c3ccc(Cl)cc3)=C(C(C)C)C2=O)[C@@]2(C)CCCC(C)(C)[C@@H]2[C@@H]1O	5.40

Test system: MCF7
Experiment: Cytotoxicity against human MCF7 cells after 72 hrs by MTT assay
Assay type: functional, cell-based
Settings: MCF7, 72 h
Procedure, shortened: as §1

Structure (SMILES)	pIC50
CC(=O)O[C@H]1C2=C(C(=O)C(OC(=O)c3ccc(Cl)cc3)=C(C(C)C)C2=O)[C@@]2(C)CCCC(C)(C)[C@@H]2[C@@H]1O	5.54

Test system: HL-60
Experiment: Induction of apoptosis in human HL60 cells assessed as release of AIF to cytosolic fraction by Western blotting analysis
Assay type: functional, cell-based
Settings: not given

Structure (SMILES)	Activity
CC(=O)O[C@H]1C2=C(C(=O)C(OC(=O)c3ccc(Cl)cc3)=C(C(C)C)C2=O)[C@@]2(C)CCCC(C)(C)[C@@H]2[C@@H]1O	Active

Test system: U-937
Experiment: Cytotoxicity against human U937 cells overexpressing Bcl-2 protein after 72 hrs by MTT assay
Assay type: functional, cell-based
Settings: U-937, 72 h

Structure (SMILES)	pIC50
CC(=O)O[C@H]1C2=C(C(=O)C(OC(=O)c3ccc(Cl)cc3)=C(C(C)C)C2=O)[C@@]2(C)CCCC(C)(C)[C@@H]2[C@@H]1O	5.96

Test system: HL-60
Experiment: Induction of apoptosis in human HL60 cells assessed as release of cytochrome c to cytosolic fraction by Western blotting analysis
Assay type: functional, cell-based
Settings: not given

Structure (SMILES)	Activity
CC(=O)O[C@H]1C2=C(C(=O)C(OC(=O)c3ccc(Cl)cc3)=C(C(C)C)C2=O)[C@@]2(C)CCCC(C)(C)[C@@H]2[C@@H]1O	Active

Test system: HL-60
Experiment: Induction of apoptosis in human HL60 cells assessed as procaspase-4 cleavage at 3 uM after 24 hrs by immunoblotting analysis
Assay type: functional, cell-based
Settings: not given
Procedure, shortened: as §2

Structure (SMILES)	Activity
CC(=O)O[C@H]1C2=C(C(=O)C(OC(=O)c3ccc(Cl)cc3)=C(C(C)C)C2=O)[C@@]2(C)CCCC(C)(C)[C@@H]2[C@@H]1O	Active

Test system: HL-60
Experiment: Cytotoxicity against human HL60 cells overexpressing Bcl-XL protein after 72 hrs by MTT assay
Assay type: functional, cell-based
Settings: HL-60, 72 h

Structure (SMILES)	pIC50
CC(=O)O[C@H]1C2=C(C(=O)C(OC(=O)c3ccc(Cl)cc3)=C(C(C)C)C2=O)[C@@]2(C)CCCC(C)(C)[C@@H]2[C@@H]1O	5.66

Test system: HL-60
Experiment: Induction of apoptosis in human HL60 cells assessed as reduction in mitochondrial membrane potential at 3 uM after 24 hrs by JC-1 staining-based flow cytometry
Assay type: functional, cell-based
Settings: not given
Procedure, shortened: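 ΔΨm in HL-60 cells after 24 h at 3 μM assessed by JC-1 fluorescence on flow cytometry; two separate experiments, each in triplicate.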

Structure (SMILES)	Activity
CC(=O)O[C@H]1C2=C(C(=O)C(OC(=O)c3ccc(Cl)cc3)=C(C(C)C)C2=O)[C@@]2(C)CCCC(C)(C)[C@@H]2[C@@H]1O	Active
